Results: publication PMC10501872 (Acta Pharmaceutica Sinica. B, 2023)

Key:
TLR4 [1] = target: T1, TLR4 (Homo sapiens, UniProt O00206); experiment: Cellular thermal shift assay, TLR4; assay type: binding; settings: 20 μmol/L, THP-1 cells
Target sequence in this assay (O00206 24-839): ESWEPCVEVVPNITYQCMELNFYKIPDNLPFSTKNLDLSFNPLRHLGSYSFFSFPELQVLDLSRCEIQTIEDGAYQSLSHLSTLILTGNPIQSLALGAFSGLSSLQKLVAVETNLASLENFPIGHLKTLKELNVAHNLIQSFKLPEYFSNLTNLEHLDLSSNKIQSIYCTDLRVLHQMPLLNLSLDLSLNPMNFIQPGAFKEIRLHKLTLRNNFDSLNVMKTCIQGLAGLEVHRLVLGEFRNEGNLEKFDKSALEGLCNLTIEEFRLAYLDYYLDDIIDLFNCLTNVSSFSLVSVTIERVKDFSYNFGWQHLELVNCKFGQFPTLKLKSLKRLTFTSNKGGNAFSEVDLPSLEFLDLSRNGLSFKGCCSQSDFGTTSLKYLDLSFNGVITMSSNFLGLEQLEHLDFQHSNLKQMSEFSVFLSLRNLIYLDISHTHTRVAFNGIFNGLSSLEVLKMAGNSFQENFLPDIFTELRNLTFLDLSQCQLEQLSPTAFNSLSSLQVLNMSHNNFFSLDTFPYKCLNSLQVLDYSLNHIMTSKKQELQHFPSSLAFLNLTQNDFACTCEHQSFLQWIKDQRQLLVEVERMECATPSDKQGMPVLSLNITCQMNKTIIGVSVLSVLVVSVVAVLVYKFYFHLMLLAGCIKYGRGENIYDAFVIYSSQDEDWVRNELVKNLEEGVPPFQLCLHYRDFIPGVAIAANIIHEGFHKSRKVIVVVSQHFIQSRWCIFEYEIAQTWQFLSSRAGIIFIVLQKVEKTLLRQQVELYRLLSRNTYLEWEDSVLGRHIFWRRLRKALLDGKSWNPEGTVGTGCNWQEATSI

HEK-Blue hTLR2 cells = experiment: Cell toxicity assay; assay type: cell-based, human; settings: 24 h, CCK-8
Summary of the method: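 HEK-hTLR2 cells were seeded at 3 × 10^4 per well in DMEM with 10% FBS and left overnight at 37 °C. Graded concentrations of test compound were added for 24 h at 37 °C. CCK-8 was then added for 1–4 h at 37 °C and absorbance read at 450 nm.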

TLR2 [2] = target: T2, TLR2 (Homo sapiens, UniProt O60603); experiment: Cellular thermal shift assay, TLR2; assay type: binding; settings: 20 μmol/L, THP-1 cells, 45 to 53 °C, especially at 51 °C
T2 sequence (O60603 21-784): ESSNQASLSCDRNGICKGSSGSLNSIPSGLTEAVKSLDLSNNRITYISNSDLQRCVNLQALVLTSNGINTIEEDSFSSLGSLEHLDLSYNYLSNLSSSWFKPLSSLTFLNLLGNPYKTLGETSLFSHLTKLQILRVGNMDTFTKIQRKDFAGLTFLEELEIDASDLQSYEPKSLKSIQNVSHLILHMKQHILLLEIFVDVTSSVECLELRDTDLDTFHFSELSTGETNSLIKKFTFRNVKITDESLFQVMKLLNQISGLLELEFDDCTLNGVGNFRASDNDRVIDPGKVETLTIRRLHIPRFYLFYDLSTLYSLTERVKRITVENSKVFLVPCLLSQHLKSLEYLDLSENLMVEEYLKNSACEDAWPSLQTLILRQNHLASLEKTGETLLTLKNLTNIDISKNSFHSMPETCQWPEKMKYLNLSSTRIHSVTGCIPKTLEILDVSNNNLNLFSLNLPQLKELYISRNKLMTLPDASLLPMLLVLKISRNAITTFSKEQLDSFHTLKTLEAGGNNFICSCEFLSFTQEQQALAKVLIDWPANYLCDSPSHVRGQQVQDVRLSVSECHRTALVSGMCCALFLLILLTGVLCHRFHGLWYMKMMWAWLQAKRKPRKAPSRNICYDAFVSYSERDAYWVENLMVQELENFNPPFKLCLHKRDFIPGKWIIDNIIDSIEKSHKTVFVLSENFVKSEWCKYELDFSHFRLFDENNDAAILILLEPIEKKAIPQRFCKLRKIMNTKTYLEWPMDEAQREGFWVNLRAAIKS

[3] = test system: mouse primary peritoneal macrophage; experiment: Peritoneal macrophage phenotype assay; assay type: cell-based; settings: 10 μmol/L
Summary of the method: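 Peritoneal macrophages were plated at 1 × 10^6 per well in RPMI 1640 with 10% FBS and left overnight. Cells were treated for 24 h with medium, Pam3CSK4 (100 ng/mL) + IFN-γ (40 ng/mL), or LPS (100 ng/mL) + IFN-γ (40 ng/mL), each with test compound. Cells were trypsinised, stained 30 min for CD86 and CD11b, and analysed by flow cytometry.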

TLR2 [4] = target: T2, TLR2; experiment: Surface plasmon resonance, hTLR2; assay type: binding
Summary of the method: (§1)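 For SPR chip coating, human TLR2 was expressed in insect H5 cells and diluted in PBS to 1 mg/mL. Commercial human TLR4 protein was diluted in PBS to 0.1 mg/mL.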

Water solubility = assay type: physicochemical
TLR2 [5] = target: T2, TLR2; experiment: QUANTI-blue SEAP assay, Pam3CSK4-stimulated HEK-Blue hTLR2 cells; assay type: cell-based
Summary of the method: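 HEK-Blue hTLR2 cells (4 × 10^4 per well) were grown 24 h at 37 °C, 5% CO2 in DMEM with 10% FBS, then given fresh medium. Graded test compound and Pam3CSK4 (100 ng/mL) were added for 24 h. Supernatant was mixed 1:1 with QUANTI-Blue, shaken in the dark, and OD620 read at 15–30 min.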

[6] = test system: healthy human peripheral blood mononuclear cells (PBMCs); experiment: Cytokines ELISA, Pam3CSK4-treated PBMCs; assay type: cell-based; settings: 5 μmol/L, Pam3CSK4 100 ng/mL, 24 h
Summary of the method: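 Human PBMCs were seeded at 0.5 × 10^6 per well in RPMI 1640 with 10% FBS. Test compound plus Pam3CSK4 (100 ng/mL) was added for 24 h at 37 °C, 5% CO2. Supernatants were stored at −80 °C, then assayed by sandwich ELISA with recombinant cytokine standards, in triplicate.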

TLR2 [7] = target: T2, TLR2; experiment: Competitive combination assay with Rhodamine-Pam3CSK4; assay type: cell-based; settings: 1 μmol/L, Rhodamine-Pam3CSK4 800 ng/mL, 4 h
Summary of the method: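 HEK-hTLR2 cells (3 × 10^4 per well) were seeded in DMEM with 10% FBS and left overnight. Medium was replaced with DMEM containing 800 ng/mL rhodamine-Pam3CSK4 and 1 μmol/L test compound for 4 h. After three PBS washes, nuclei were stained with DAPI for 5 min, cells were washed again and imaged by confocal microscopy.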

C57Bl/6 mice [8] = experiment: DSS-induced colitis; assay type: in vivo, mouse; settings: for weight loss: oral administration, Day 8
Summary of the method: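 Colitis was induced with 3.5% DSS in drinking water for 5 days (not in controls), followed by normal water. From Day 2, test compound (5 or 25 mg/kg), dexamethasone (25 mg/kg) or vehicle was given orally. Body weight was recorded daily and mice were killed on Day 8. Colon was lysed in RIPA with protease/phosphatase inhibitors by sonication at 4 °C and spun at 12,000×g for 30 min. IL-6 and TNF-α were measured by ELISA on BCA-equalised protein.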

[9] = test system: primary murine peritoneal macrophages; experiment: Nitric oxide; assay type: cell-based, mouse; settings: 10 μmol/L; Pam3CSK4 100 ng/mL, IFN-γ 40 ng/mL
Summary of the method: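 Thioglycolate-elicited peritoneal macrophages from 6–8-week C57BL/6 mice were seeded at 1 × 10^6 per well. Cells were exposed to IFN-γ (40 ng/mL) and Pam3CSK4 (100 ng/mL) with test compound for 48 h. Nitrite was read at 570 nm against a sodium nitrite standard curve.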

C57Bl/6 mice [10] = experiment: Carrageenan-induced paw edema model; assay type: in vivo, mouse; settings: at 4 h; for paw swelling (measured by volume): ip prior to carrageenan
Summary of the method: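 Male C57Bl/6 mice (6–8 weeks) were randomised into four groups of six. Saline, indomethacin (10 mg/kg ip) or test compound (5 mg/kg ip) was given 1 h before 50 μL 1% carrageenan was injected into the right hind plantar paw. Paw volume was read by plethysmometer at baseline and at 1, 4, 8 and 24 h. At 4 h, paws were weighed and homogenised in 0.5% HTAB phosphate buffer (pH 6.0); supernatant triplicates were assayed with 3,3′-dimethoxybenzidine/1% H2O2 for MPO.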

KM mice = experiment: Toxicity studies in vivo; parameters: species or system mouse; settings: 250 mg/kg oral on Day 1, 3 and 5; Day 7
Summary of the method: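 Male and female KM mice (6–8 weeks) were split into control and treated groups of 10 (half male). Test compound was given orally on Days 1, 3 and 5; controls received the same volume of solvent. Body weight was recorded daily. On Day 7, mice were killed and tissues taken for H&E pathology.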

C57Bl/6 mice [11] = experiment: Cecum ligation and puncture sepsis model; assay type: in vivo, mouse; settings: oral 5 and 25 mg/kg 1 h before CLP; serum and lung tissue, 8 h
Summary of the method: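 Male C57Bl/6 mice aged 6–8 weeks were used for polymicrobial sepsis by CLP. Test compound was given orally 1 h before surgery; sham-operated mice received the same volume of saline. Serum and lung tissue were taken 8 h after surgery for ELISA.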

TLR2/6 = TLR2/6 (Homo sapiens, UniProt O60603); experiment: SEAP signaling induced by Pam2CSK4 in HEK-Blue hTLR2 cells; assay type: cell-based; settings: Pam2CSK4 100 ng/mL, 24 h
Sequence of TLR2/6 (O60603 21-784): as above

mouse primary BMDCs = experiment: BMDCs activation assay; assay type: cell-based; settings: 10 μmol/L
Summary of the method: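 BMDCs were generated from femur and tibia marrow of C57BL/6 mice and collected on day 7. They were seeded at 5 × 10^5 per well in RPMI 1640 with 10% FBS and left overnight. Cells then received Pam3CSK4 (300 ng/mL) or LPS (100 ng/mL) plus test compound for 24 h. Harvested cells were stained 30 min for CD86, CD80 and CD11c and read by flow cytometry.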

TLR4 [12] = experiment: Cytokines ELISA, LPS-treated peritoneal macrophages and THP-1 cells; assay type: cell-based, human and murine; settings: LPS 100 ng/mL, 24 h
Summary of the method: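 Thioglycolate-elicited peritoneal macrophages from C57BL/6 mice were seeded at 0.5 × 10^6 per well in RPMI 1640 with 10% FBS. THP-1 cells (2.5 × 10^5 cells/mL) were differentiated with 100 nmol/L PMA for 24 h, washed and rested 24 h in fresh medium. Both cell types received LPS (100 ng/mL) plus graded test compound for 24 h at 37 °C. Supernatants were frozen at −80 °C and cytokines quantified by sandwich ELISA against recombinant standards, in triplicate.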

TLR4 [13] = target: T1, TLR4; experiment: Surface plasmon resonance, hTLR4; assay type: binding; settings: SPR
Summary of the method: as §1
Target sequence in this assay (O00206 24-631 limits assumed): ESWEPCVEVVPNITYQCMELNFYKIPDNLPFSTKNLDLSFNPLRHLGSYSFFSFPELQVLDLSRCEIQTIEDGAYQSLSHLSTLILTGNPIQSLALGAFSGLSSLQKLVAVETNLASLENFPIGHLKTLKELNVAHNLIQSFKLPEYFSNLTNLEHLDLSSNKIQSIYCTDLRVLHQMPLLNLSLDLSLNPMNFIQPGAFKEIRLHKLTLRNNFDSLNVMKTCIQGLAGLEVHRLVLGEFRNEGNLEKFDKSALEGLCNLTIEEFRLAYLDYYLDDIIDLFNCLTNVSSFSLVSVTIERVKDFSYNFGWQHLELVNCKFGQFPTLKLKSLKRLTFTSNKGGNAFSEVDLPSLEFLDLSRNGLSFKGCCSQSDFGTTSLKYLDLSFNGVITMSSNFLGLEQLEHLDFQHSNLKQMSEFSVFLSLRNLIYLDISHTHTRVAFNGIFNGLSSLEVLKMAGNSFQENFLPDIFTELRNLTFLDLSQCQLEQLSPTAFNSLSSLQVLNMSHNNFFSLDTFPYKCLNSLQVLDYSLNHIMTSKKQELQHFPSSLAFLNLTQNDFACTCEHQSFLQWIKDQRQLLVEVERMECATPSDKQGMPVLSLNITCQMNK

[14] = Pharmacokinetics in rat plasma; assay type: in vivo; settings: for AUC: rat plasma; for AUC / half-life: n = 5; for half-life: t1/2, rat plasma

## COc1ccc2c(=O)oc3c(OC)cc(CC(O)CN(C)C)c4c(=O)oc1c2c34 (stereo not drawn) [SMU-Y6]
TLR4 [1]
  thermal stabilization of TLR4: failed to induce the thermal stabilization
HEK-Blue hTLR2 cells
  cytotoxicity compared with Taspine: reduced toxicity
TLR2 [2]
  thermal stabilization of TLR2 protein: higher thermal stabilization
[3]
  polarization induced by LPS and IFN-γ: no effect
TLR2 [4]
  Kd: 180 nM
TLR2 [4]; SPR
  time to complete dissociation from TLR2 protein: 500 s
Water solubility; vs Taspine
  water solubility relative to Taspine: 20 times
TLR2 [5]
  IC50: 110 ± 40 nM
TLR2 [5]; vs Taspine
  improvement of activity compared with Taspine: 10 fold
[6]
  release of IL-1β: completely inhibited
  release of TNF-α: completely inhibited
TLR2 [7]
  fluorescence intensity of Rhodamine-Pam3CSK4: reduced the fluorescence intensity
C57Bl/6 mice [8]
  weight loss: reduced weight loss
C57Bl/6 mice [8]; oral, 5 and 25 mg/kg
  IL-6 in local colonic tissue: reduced the production
  TNF-α in local colonic tissue: reduced the production
[9]
  production of NO induced by Pam3CSK4: significantly reduced
C57Bl/6 mice [10]
  activity of local myeloperoxidase (MPO) in paw tissue: reversed
  paw swelling (measured by volume): significantly reduced
KM mice
  immediate toxicity: did not seem to exhibit immediate toxicity
  pathological analysis of heart, liver, spleen, lung and kidney: no obvious organic damage
C57Bl/6 mice [11]
  production of IL-6 in sepsis: significantly reduced the production
  production of TNF-α in sepsis: significantly reduced the production
TLR2/6
  SEAP signaling induced by Pam2CSK4: suppressed the SEAP signaling
Mouse primary BMDCs
  LPS-induced activation of BMDCs: failed to reverse
Mouse primary BMDCs; Pam3CSK4, 16.6% without compound
  percentage of CD80+ CD86+ cells: 8.1%
TLR4 [12]
  inhibitory activity with regards to TLR4 (TNF-α, IL-6): little or even no inhibitory activity
TLR4 [13]
  binding signal to recombinant hTLR4 protein: did not detect a binding signal
[14]; ip
  Cmax: 208 ± 31.1 ng/mL
  Tmax: 0.25 ± 0.01 h
[14]; ip, AUC0‒t, intraperitoneal injection
  AUC: 1790 ± 410 ng·h/mL
[14]; ip, AUC0‒∞, intraperitoneal injection
  AUC: 2160 ± 600 ng·h/mL
[14]; ip, intraperitoneal injection
  half-life: 9.16 ± 1.11 h
[14]; po
  Cmax: 52.3 ± 5.83 ng/mL
  Tmax: 3 ± 1 h
[14]; po, AUC0‒t, oral administration
  AUC: 619 ± 84.2 ng·h/mL
[14]; po, AUC0‒∞, oral administration
  AUC: 844 ± 184 ng·h/mL
[14]; po, oral administration
  half-life: 11.5 ± 2.7 h

## CCOC(=O)C1=CCCC[C@H]1S(=O)(=O)Nc1ccc(F)cc1Cl [TAK-242, reference compound]
TLR4 [13]
  binding signal to recombinant hTLR4 protein: exhibited the ability to bind

## COc1ccc2c(c1)c(CC(=O)O)c(C)n2C(=O)c1ccc(Cl)cc1 [indomethacin, reference compound]
C57Bl/6 mice [10]
  activity of local myeloperoxidase (MPO) in paw tissue: reversed
  paw swelling (measured by volume): significantly reduced

## C[C@@H]1C[C@H]2[C@@H]3CCC4=CC(=O)C=C[C@]4(C)[C@@]3(F)[C@@H](O)C[C@]2(C)[C@@]1(O)C(=O)CO [dexamethasone, reference compound]
C57Bl/6 mice [8]
  weight loss: reduced weight loss

## COc1ccc2c(=O)oc3c(OC)cc(CCN(C)C)c4c(=O)oc1c2c34 [Taspine, reference compound]
Water solubility
  water solubility: poor water solubility
